{"source": "ChEMBL document CHEMBL1126633", "about": "“Prodrugs of doxorubicin and melphalan and their activation by a monoclonal antibody-penicillin-G amidase conjugate” (J Med Chem, 1993)", "assay_type_in_all_cases": "functional, cell-based", "key": {"H2981 cell line [1]": {"tested_on": "H2981 cell line", "assay": "Inhibition of [3H]thymidine incorporation in human lung adenocarcinoma cells in the absence of PGA enzyme (compound + 10 micro g/mL calf intestine alkaline phosphatase)", "conditions": "H2981, 4 h", "procedure,_shortened": "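H2981 cells in IMDM with 10% FBS were exposed to compound without PGA for 4 h at 37 °C. Calf intestinal alkaline phosphatase was added to the incubation at 10 µg/mL. Cells were then washed, plated in triplicate at 10^5 cells/mL, grown 24 h and pulsed 24 h with [3H]thymidine (1 µCi/well). IC50 is the concentration giving 50% inhibition of incorporation.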"}, "H2981 cell line [2]": {"tested_on": "H2981 cell line", "assay": "Inhibition of [3H]thymidine incorporation in human lung adenocarcinoma cells in the presence of PGA enzyme", "procedure,_shortened": "(§1)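 H2981 human lung adenocarcinoma cells (10^7 cells/0.2 mL in IMDM with 10% FBS) were exposed to compound with or without added PGA at 37 °C for 4 h, then washed and counted. Triplicates were plated at 10^5 cells/mL, grown 24 h, and pulsed 24 h with [3H]thymidine (1 µCi/well). IC50 is the concentration giving 50% inhibition of incorporation.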"}, "H2981 cell line [3]": {"tested_on": "H2981 cell line", "assay": "Inhibition of [3H]thymidine incorporation in human lung adenocarcinoma cells in the absence of PGA enzyme", "conditions": "H2981, 4 h", "procedure,_shortened": "as §1"}}, "data": [{"smiles": "COc1cccc2c1C(=O)c1c(O)c3c(c(O)c1C2=O)C[C@@](O)(C(=O)CO)C[C@@H]3OC1CC(NC(=O)Cc2ccc(OP(=O)(O)O)cc2)C(O)C(C)O1", "note": "(stereo in doubt)", "values": [{"measurement": "IC50", "setting": "H2981 cell line [1]", "result": "> 1000", "unit": "µM"}, {"measurement": "IC50", "setting": "H2981 cell line [2]; h2981", "result": 0.7, "unit": "µM"}]}, {"smiles": "COc1cccc2c1C(=O)c1c(O)c3c(c(O)c1C2=O)C[C@@](O)(C(=O)CO)C[C@@H]3OC1CC(NC(=O)Cc2ccc(OP(=O)(O)O)cc2)C(O)C(C)O1", "note": "(stereo in doubt; 4)", "values": [{"measurement": "IC50", "setting": "H2981 cell line [2]; h2981", "result": 4, "unit": "µM"}, {"measurement": "IC50", "setting": "H2981 cell line [3]", "result": "> 1000", "unit": "µM"}]}, {"smiles": "COc1cccc2c1C(=O)c1c(O)c3c(c(O)c1C2=O)C[C@@](O)(C(=O)CO)C[C@@H]3OC1CC(NC(=O)Cc2ccccc2)C(O)C(C)O1", "note": "(some centres not stated)", "values": [{"measurement": "IC50", "setting": "H2981 cell line [2]; Homo sapiens, H2981, 4 h", "result": 0.2, "unit": "µM"}, {"measurement": "IC50", "setting": "H2981 cell line [3]", "result": 2, "unit": "µM"}]}, {"smiles": "N[C@@H](Cc1ccc(N(CCCl)CCCl)cc1)C(=O)O", "note": "[MELPHALAN]", "values": [{"measurement": "IC50", "setting": "H2981 cell line [3]", "result": 5, "unit": "µM"}]}, {"smiles": "COc1cccc2c1C(=O)c1c(O)c3c(c(O)c1C2=O)C[C@@](O)(C(=O)CO)C[C@@H]3OC1CC(NC(=O)Cc2ccc(N)cc2)C(O)C(C)O1", "note": "(some centres not stated)", "values": [{"measurement": "IC50", "setting": "H2981 cell line [2]; Homo sapiens, H2981, 4 h", "result": 10, "unit": "µM"}, {"measurement": "IC50", "setting": "H2981 cell line [3]", "result": "> 1000", "unit": "µM"}]}, {"smiles": "O=C(Cc1ccccc1)NC(Cc1ccc(N(CCCl)CCCl)cc1)C(=O)O", "note": "(configuration not stated)", "values": [{"measurement": "IC50", "setting": "H2981 cell line [2]; Homo sapiens, H2981, 4 h", "result": 5, "unit": "µM"}, {"measurement": "IC50", "setting": "H2981 cell line [3]", "result": 100, "unit": "µM"}]}, {"smiles": "COc1cccc2c1C(=O)c1c(O)c3c(c(O)c1C2=O)C[C@@](O)(C(=O)CO)C[C@@H]3O[C@H]1C[C@H](N)[C@H](O)[C@H](C)O1", "note": "[DOXORUBICIN]", "values": [{"measurement": "IC50", "setting": "H2981 cell line [3]", "result": 0.7, "unit": "µM"}]}]}
